For orientation: MIC means the lowest concentration that inhibits growth of the organism. What is called solubility is the concentration that dissolves in the medium under given conditions.

Series [1] deals with H. pylori strain 26695. As to the kind of experiment: Minimal inhibitory concentration. In kind it is cell-based, Helicobacter pylori. Summed up: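 Strain ATCC 26695 revived from glycerol stock on BHI agar with 10% FBS and 1% selective supplement. Twofold compound dilutions (DMSO or water stocks) mixed 1:1 with inoculated double-strength BHI (20% FBS, 2% supplement; ~0.05 OD600, 4×10^4 CFU/mL final). Shaken at 120 rpm, 37 °C, microaerophilic; OD600 read at 0, 4, 8 and 24 h. Viability checked with Christensen's urea broth (4 h, aerobic, 37 °C). MIC taken at ≥90% inhibition; triplicates, kanamycin and DMSO controls.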

Series [2] can be described thus: Solubility: concentration of dissolved inhibitor in filtered supernatants. In kind it is physicochemical. The settings on record: for solubility: water, kinetic from dmso stock; for maximal tested concentration of the fully dissolved compound: in the cell culture experiment, filtered supernatant. In a few lines: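 DMSO stocks (10 mM) diluted with water to the planned concentrations. Precipitate removed with sterile 0.22 µm syringe filters. Dissolved concentration in the filtrate measured by UV absorbance: ε261 10,900 M−1 cm−1 for the 6-benzyloxy analogue, ε299 18,000 M−1 cm−1 for 6-benzylthio analogues.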

Series [3] concerns the target PNP from Helicobacter pylori strain 26695 (HpPNP) (Helicobacter pylori, UniProt P56463). As to the kind of experiment: Inhibition of H. pylori PNP, direct spectrophotometric phosphorolysis assay. Type of series: biochemical. The settings on record: m7Guo variable substrate, 50 mM phosphate; for inhibition model describing the data: model chosen by F test / AIC; for alpha = Kiu/Kic: mixed inhibition model, 25 °C, pH 7.0.

Series [4] addresses H. pylori PNP. The settings on record: read-out: inhibition constant; competitive vs. nucleoside substrate; cited from earlier work.
Series [5] concerns H. pylori strain 26695. To be noted: cited from earlier work.
Series [6] deals with H. pylori 26695 strain. In words: Checkerboard assay of 6BnS-2Cl-Pu with metronidazole. Type of series: cell-based, Helicobacter pylori. To be noted: single agent, concentration giving about 90% inhibition or more. In a few lines:
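Sub-MIC checkerboard against strain 26695 with metronidazole (range chosen from the EUCAST MIC). Test-compound gradient 3.0–10.0. Single agents added at 2× and combinations at 4× each, with inoculated double-strength BHI (~0.05 OD600, 4×10^4 CFU/mL final). Shaken at 120 rpm, 37 °C, microaerophilic. […] FICI = MICA/MICa + MICB/MICb.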

Setting [7] is: Helicobacter pylori, 26695, 24 h.

Values after ≈ are worked out from the molar mass of the structure shown. Values joined by “and” are separate entries in the source; they are usually repeats but may differ in a detail not shown here. Equal entries are not always repeated. “Also recorded” adds a separate entry of the source. Where two headings read alike, the source gives them in different places. Marks after values point to notes of the source that are not given here.

PNP from Helicobacter pylori strain 26695 (HpPNP), sequence (P56463 whole entry): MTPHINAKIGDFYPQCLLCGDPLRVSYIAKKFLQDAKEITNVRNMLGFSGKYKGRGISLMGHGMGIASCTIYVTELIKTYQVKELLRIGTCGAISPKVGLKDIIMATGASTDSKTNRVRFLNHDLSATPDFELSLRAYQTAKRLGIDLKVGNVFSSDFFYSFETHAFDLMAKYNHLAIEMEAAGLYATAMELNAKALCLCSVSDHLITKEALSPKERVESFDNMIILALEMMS

As for `Clc1nc(Cl)c2[nH]cnc2n1` [2,6-diCl-Pu, 2,6-dichloropurine], the lowest concentration to inhibit growth in series [1] (Helicobacter pylori, 26695) (MIC) was 2500 µM (≈ 473 µg/mL). In addition, in series [1] (setting [7]), 2500 µM (≈ 473 µg/mL) was the least that counted as inhibitory (MIC). For the same compound, in series [2] (10 mM stock in milli-Q water and 2-fold dilutions, no precipitate), the “solubility in water” value was “good solubility in water; also recorded: well soluble in water”. Also, the solubility in series [2] was 236 µg/mL and 1250 µM. Also, in series [3], the “inhibition model describing the data” value is listed as “non-competitive” and the “alpha = Kiu/Kic” value came out at 1.17 ± 0.44.

For the compound `Clc1nc(OCc2ccccc2)c2[nH]cnc2n1` [6BnO-2Cl-Pu, 6-benzyloxy-2-chloropurine], in series [2], the “maximal tested concentration of the fully dissolved compound” value is 0.095 mM; the solubility was 25 µg/mL and 95 µM. Also, in series [3], the “inhibition model describing the data” value is “mixed inhibition model” and the “alpha = Kiu/Kic” value came to 0.25 ± 0.12.

Take `Clc1nc(SCc2ccccc2)c2[nH]cnc2n1` [6BnS-2Cl-Pu, 6-benzylthio-2-chloropurine]: the MIC in series [1] (setting [7]) is 69 µg/mL and 250 µM. Also, the “H. pylori 26695 cell culture growth inhibition” value in series [1] (solution prepared as 0.25 mM but partially precipitated) is on record as “full inhibition; also recorded: Complete growth inhibition”. In series [2], the “maximal tested concentration of the fully dissolved compound” value is on record as 0.040 mM; the solubility is 11.1 µg/mL and 40 µM. Also, in series [3], the “inhibition model describing the data” value is given as “probably a mixed type” and the “alpha = Kiu/Kic” value is 0.16 ± 0.15.

For `c1ccc(CSc2ncnc3nc[nH]c23)cc1` [6BnS-Pu, 6-benzylthiopurine], in series [1] (setting [7]), the MIC was 48 µg/mL and 200 µM. Further, the “H. pylori 26695 strain growth inhibition” value in series [1] (prepared as 200 µM but partially precipitated) is “completely inhibited”. In addition, in series [2], the solubility is 21 µg/mL and 85 µM. In series [3], the “inhibition model describing the data” value is “non-competitive” and the “alpha = Kiu/Kic” value was determined as 1.07 ± 0.27.

`Nc1ncnc2c([C@@H]3O[C@H](CO)[C@@H](O)[C@H]3O)[nH]nc12` [Formycin A]: the Ki in series [4] was 14 ± 1.7 µM.

On to `NC[C@H]1O[C@H](O[C@H]2[C@H](O)[C@@H](O[C@H]3O[C@H](CO)[C@@H](O)[C@H](N)[C@H]3O)[C@H](N)C[C@@H]2N)[C@H](O)[C@@H](O)[C@@H]1O` [kanamycin, Kanamycin], for which the MIC in series [5] was 0.5–64^f µg mL^−1; in series [5] (converted from literature value), 1.1 to 132 µM. The “% of H. pylori cell culture inhibition” value in series [1] (25 µg/mL (52 µM), positive control, not the maximal solubility) is on record as 92–96%.

In the case of `Cc1ncc([N+](=O)[O-])n1CCO` [metronidazole], the MIC in series [5] (EUCAST) is 8^f µg mL^−1; in series [5] (converted from EUCAST value) it was 47 µM (≈ 8.04 µg/mL). Besides, the “MIC taken for FICI calculation” value in series [6] is recorded as 2 µg/mL.
